The values below come from ChEMBL document CHEMBL1122782, “Bulky amine analogues of ketoprofen: potent antiinflammatory agents” (J Med Chem, 1984).

Assay [1] relates to Rattus norvegicus. In words: Antiinflammatory efficacy is measured by the weight gain in rats during the 3 week adjuvant arthritis test at 0.005 mM/kg (2.20 mg). Type of assay: functional. Put shortly:
(§1)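 Rats were adjuvant-injected (M. butyricum in mineral oil, one hind paw) or given a mineral-oil placebo. They were dosed by gavage daily for 21 days from the injection day, with vehicle only for both control groups, then weighed at the end. Weight gain % = (treated − adjuvant control)/(negative control − adjuvant control) × 100.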

Assay [2] relates to Rattus norvegicus. Kind of assay: Antiinflammatory efficacy is measured by the weight gain in rats during the 3 week adjuvant arthritis test at 0.16 mM/kg (70.4 mg). Type of assay: functional. Put shortly:
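Male Sprague-Dawley rats (200–230 g), eight per group, received 0.1 mL of 0.6% M. butyricum in heavy mineral oil (negative controls: mineral oil) into one hind-paw plantar tissue. Daily gavage in 1% gum tragacanth or corn oil-water emulsion began on the injection day, for 21 days. Weight gain is expressed as (treated − adjuvant control)/(negative control − adjuvant control) × 100.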

Assay [3] relates to Rattus norvegicus. Kind of assay: The percent inhibition was calculated from the average differences in hind paw volume between the adjuvant injected controls and the adjuvant-injected medicated rats at 0.08 mmol/kg; 80-89. Type of assay: functional.
In assay [4] the test system is Rattus norvegicus. Kind of assay: Ulcerogenicity was measured in stomach during the 3 week adjuvant arthritis test, no of animals with ulcers out of 4 animals tested at 0.16 mM/kg (70.4 mg) was reported. Type of assay: functional. In outline:
(§2)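 Male Sprague-Dawley rats (200–230 g) were injected in the plantar tissue of one hind paw with 0.1 mL of 0.6% M. butyricum suspension in heavy mineral oil. Daily oral gavage began on the day of adjuvant injection and ran for the 21 days, with drug suspended in 1% gum tragacanth or a corn oil-water emulsion. At the end the rats were sacrificed and the small intestine and stomach were examined for ulcers. Results are given as animals with ulcers/animals tested.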

The subject of assay [5] is Rattus norvegicus. Kind of assay: Antiinflammatory efficacy is measured by the weight gain in rats during the 3 week adjuvant arthritis test at 0.02 mM/kg (8.80 mg). Type of assay: functional. In outline: as §1
Assay [6] deals with Rattus norvegicus. In words: Ulcerogenicity was measured in intestine during the 3 week adjuvant arthritis test, no of animals with ulcers out of 4 animals tested at 0.16 mM/kg (70.4 mg) was reported. Type of assay: functional. Put shortly: (§3)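 In the 21-day adjuvant arthritis model, male Sprague-Dawley rats (200–230 g) received an M. butyricum mineral-oil suspension into one hind paw. They were dosed daily by gavage from the day of injection. At the end of the study the rats were killed, and the small intestines were examined for ulcers. Results are given as the number of ulcerated animals over the number tested.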

Assay [7] has as its system Rattus norvegicus. Kind of assay: Antiinflammatory efficacy is measured by the percent inhibition of paw volume during the 3 week adjuvant arthritis test at 0.02 mM/kg (8.80 mg). Type of assay: functional. In outline: (§4)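 Male Sprague-Dawley rats (200–230 g) were used in groups of eight. Each received 0.1 mL of 0.6% M. butyricum in heavy mineral oil into the plantar tissue of one hind paw. Daily oral gavage in 1% gum tragacanth or corn oil-water emulsion began on the injection day and ran 21 days. Total hind paw volume was measured by mercury displacement, and inhibition was taken versus vehicle-treated adjuvant controls.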

The subject of assay [8] is Rattus norvegicus. In words: The mean increase in paw volume was compared between drug treated groups and placebo to calculate the percent inhibition in rats at 0.02 mmol/kg by carrageenan Edema Assay; 40-49. Type of assay: functional.
Assay [9] relates to Rattus norvegicus. Kind of assay: Antiinflammatory efficacy is measured by the weight gain in rats during the 3 week adjuvant arthritis test at 0.08 mM/kg (35.2 mg). Type of assay: functional. Put shortly:
as §1

The subject of assay [10] is Rattus norvegicus. Kind of assay: Ulcerogenicity was measured in intestine during the 3 week adjuvant arthritis test, no of animals with ulcers out of 4 animals tested at 0.08 mM/kg (35.2 mg) was reported. Type of assay: functional. Put shortly: as §3
Assay [11] concerns Rattus norvegicus. In words: Antiinflammatory efficacy is measured by the percent inhibition of paw volume during the 3 week adjuvant arthritis test at 0.08 mM/kg (35.2 mg). Type of assay: functional. In outline: as §4
Assay [12] is filed under the species Rattus norvegicus. In words: Compound was evaluated for highest non-ulcerogenic dose (less than 50% ulcer incidence). Type of assay: functional. The conditions noted are these: read-out: ED50. Put shortly:
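Taken from the 21-day adjuvant arthritis test in male Sprague-Dawley rats dosed orally each day from the day of adjuvant injection. Small intestines and stomachs were examined for ulceration at the end. The value is the highest dose giving less than 50% ulcer incidence.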

For assay [13], the system named is Rattus norvegicus. Kind of assay: Antiinflammatory efficacy is measured by the percent inhibition of paw volume during the 3 week adjuvant arthritis test at 0.005 mM/kg (2.20 mg). Type of assay: functional. In outline: as §4
Assay [14] deals with Rattus norvegicus. In words: Ulcerogenicity was measured in intestine during the 3 week adjuvant arthritis test, no of animals with ulcers out of animals tested at 0.32 mM/kg (141 mg) was reported; toxic. Type of assay: functional, organism-based. In outline: as §2
Assay [15] has as its system Rattus norvegicus. In words: Ulcerogenicity was measured in stomach during the 3 week adjuvant arthritis test, no of animals with ulcers out of 4 animals tested at 0.08 mM/kg (35.2 mg) was reported. Type of assay: functional. In outline:
as §2

Assay [16] relates to Rattus norvegicus. In words: Ulcerogenicity was measured in stomach during the 3 week adjuvant arthritis test, no of animals with ulcers out of 8 animals tested at 0.08 mM/kg (32.4 mg) was reported. Type of assay: functional. Put shortly:
as §2

Assay [17] deals with Rattus norvegicus. In words: The percent inhibition was calculated from the average differences in hind paw volume between the adjuvant injected controls and the adjuvant-injected medicated rats at 0.08 mmol/kg; 90-99. Type of assay: functional.
The subject of assay [18] is Rattus norvegicus. Kind of assay: Ulcerogenicity was measured in intestine during the 3 week adjuvant arthritis test, no of animals with ulcers out of 8 animals tested at 0.08 mM/kg (32.4 mg) was reported. Type of assay: functional. Put shortly:
as §3

The test system of assay [19] is Rattus norvegicus. Kind of assay: Antiinflammatory efficacy is measured by the percent inhibition of paw volume during the 3 week adjuvant arthritis test at 0.005 mM/kg (2.03 mg). Type of assay: functional. Put shortly:
as §4

For assay [20], the system named is Rattus norvegicus. In words: The mean increase in paw volume was compared between drug treated groups and placebo to calculate the percent inhibition in rats at 0.02 mmol/kg by carrageenan Edema Assay; 50-59. Type of assay: functional.
Assay [21] relates to Rattus norvegicus. Kind of assay: Antiinflammatory efficacy is measured by the weight gain in rats during the 3 week adjuvant arthritis test at 0.02 mM/kg (8.11 mg). Type of assay: functional. In outline: as §1
Assay [22] has as its system Rattus norvegicus. In words: Ulcerogenicity was measured in stomach during the 3 week adjuvant arthritis test, no of animals with ulcers out of 3 animals tested at 0.32 mM/kg (130 mg) was reported. Type of assay: functional. In outline: as §2
The test system of assay [23] is Rattus norvegicus. In words: Antiinflammatory efficacy is measured by the weight gain in rats during the 3 week adjuvant arthritis test at 0.005 mM/kg (2.03 mg). Type of assay: functional. Put shortly:
as §1

For assay [24], the system named is Rattus norvegicus. In words: Ulcerogenicity was measured in intestine during the 3 week adjuvant arthritis test, no of animals with ulcers out of 3 animals tested at 0.32 mM/kg (130 mg) was reported. Type of assay: functional. In outline: as §3
In assay [25] the test system is Rattus norvegicus. In words: Potency relative to phenylbutazone at 0.02 […]. Type of assay: functional.
In assay [26] the test system is Rattus norvegicus. In words: Antiinflammatory efficacy is measured by the weight gain in rats during the 3 week adjuvant arthritis test at 0.08 mM/kg (32.24 mg). Type of assay: functional. Put shortly: as §1
For assay [27], the system named is Rattus norvegicus. Kind of assay: Antiinflammatory efficacy is measured by the percent inhibition of paw volume during the 3 week adjuvant arthritis test at 0.02 mM/kg (8.11 mg). Type of assay: functional. In outline:
as §4

Assay [28] deals with Rattus norvegicus. Kind of assay: Antiinflammatory efficacy is measured by the percent inhibition of paw volume during the 3 week adjuvant arthritis test at 0.08 mM/kg (32.24 mg). Type of assay: functional. In outline: as §4
Assay [29] relates to Rattus norvegicus. In words: The mean increase in paw volume was compared between drug treated groups and placebo to calculate the percent inhibition in rats at 0.08 mmol/kg by carrageenan Edema Assay; 50-59. Type of assay: functional.

By inhibition in vivo is commonly meant the share of the control response that was lost under treatment. By Inhibition is commonly meant the drop in the measured response relative to a control, in per cent. As for `CC(CN1CCCCC1CC1CCCCC1)c1cccc(C(O)c2ccc(Cl)cc2)c1` (stereo not given), the Weight gain in assay [1] was found to be 40%; in assay [2] it was 84%; in assay [5], 69%; in assay [9], 87%. Further, the inhibition in vivo at 80 µmol/kg in assay [3] is 80%. In addition, the Ulcerogenic index in [4] was 0; in assay [6], 3; in assay [10], 1; in assay [14] it was “Toxic”; in assay [15], 0. The Inhibition was 70% in assay [7], 88% in assay [11] and 64% in assay [13]. Moreover, the inhibition in vivo at 20 µmol/kg in assay [8] is 40%. For the same molecule, the highest non-ulcerogenic dose in [12] came out at 1 µmol/kg.
For the molecule `CC(CN1CCCCC1CC1CCCCC1)c1cccc(C(O)c2ccccc2)c1` (stereo not given), the Ulcerogenic index in [16] was 1; in assay [18], 1; in assay [22], 1; in assay [24], 3. Besides, the inhibition in vivo at 80 µmol/kg in assay [17] is 90%. For the same molecule, the results for the Inhibition in assay [19], in [27] and in assay [28] were 37%, 82% and 110%, respectively. Further, the inhibition in vivo at 20 µmol/kg in assay [20] is 30%. The Weight gain was 36% in assay [21], 13% in assay [23] and 67% in assay [26]. The same molecule had a Relative potency in assay [25] of 8.6%. Further, the highest non-ulcerogenic dose in assay [12] is 8 µmol/kg.
With `CC(CN1C(C)CCCC1C)c1cccc(C(=O)c2ccccc2)c1` (stereo not given), in [29], the inhibition in vivo at 80 µmol/kg was 50%.
